Bioassay records: PubChem BioAssay, several laboratories
CHT PAM: allosterically activates the human high affinity choline transporter; Q9GZV3; CHT-expressing cells, membrane potential dye, choline EC20; active compounds read high; LV-AA mutant CHT in HEK293 cells; B-score at 10 µM; 310,000 compounds, 0.49% hits; AID 488977;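 active = initial fluorescence not abnormally high and integrated response B-score, plate-corrected, over 3 SD above library mean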
ABCB6 inh 2: blocks the human ABCB6 transporter; K562-ABCB6 porphyrin accumulation, flow cytometry, 1 h; active compounds read low; Q9NP58; fluorescence ratio to DMSO, % at 10 µM; AID 602162; 360,000 compounds, 0.19% hits;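 active = fluorescence ratio to DMSO below 75%, the collection mean minus 3 SD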;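 also: signal is porphyrin accumulated inside mitochondria; lower ratio means ABCB6 inhibition with less porphyrin fluorescence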
TNAP inh no acc: blocks human TNAP activity with no phosphate acceptor present | P05186 | purified TNAP, CDP-star luminescence, 30 min | inhibition, % at 20 µM | 200,000 compounds, 0.26% hits;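 active = tissue-nonspecific alkaline phosphatase inhibition above about 50% at 20 µM in the single-dose screen, limit read from the data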
Target sequence (P05186 whole entry, looked up): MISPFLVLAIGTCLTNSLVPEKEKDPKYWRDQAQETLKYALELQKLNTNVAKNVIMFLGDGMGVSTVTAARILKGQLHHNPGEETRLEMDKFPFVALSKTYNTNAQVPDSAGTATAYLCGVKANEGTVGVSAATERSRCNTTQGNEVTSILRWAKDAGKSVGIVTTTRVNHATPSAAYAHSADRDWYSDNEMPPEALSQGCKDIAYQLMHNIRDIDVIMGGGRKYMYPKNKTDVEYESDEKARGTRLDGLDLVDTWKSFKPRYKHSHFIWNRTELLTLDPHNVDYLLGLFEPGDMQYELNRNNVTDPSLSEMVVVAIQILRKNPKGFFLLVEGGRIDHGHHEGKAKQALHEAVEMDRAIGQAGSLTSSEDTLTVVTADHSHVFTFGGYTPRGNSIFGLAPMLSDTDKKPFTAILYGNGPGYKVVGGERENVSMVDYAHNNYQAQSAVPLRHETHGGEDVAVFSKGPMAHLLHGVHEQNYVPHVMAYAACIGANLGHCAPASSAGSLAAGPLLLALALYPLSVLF
CHT inh: human CHT choline transport inhibition; Q9GZV3; CHT-expressing cells, membrane potential dye, choline response; active compounds read low; B-score at 10 µM; 310,000 compounds, 0.86% hits; AID 488975;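 active = B-score over 3 SD under the library average, and starting fluorescence ratio not unusually high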;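 also: choline stimulus applied at its EC90 after an EC20 pre-addition; B-score computed on integrated fluorescence ratio after choline addition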
TNAP inh hi DEA: inhibitors of human TNAP at high phosphate acceptor concentration; purified TNAP, CDP-star luminescence, 1 M DEA; inhibition, % at 20 µM; 200,000 compounds, 0.03% hits;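 active = over 50% inhibition of tissue-nonspecific alkaline phosphatase at 20 µM in the single-dose screen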
TNAP act hiacc: increases human TNAP activity under high phosphate acceptor concentration. P05186. 200,000 tested, under 10 active. activation factor at 20 µM. purified TNAP, CDP-star luminescence, 1 M DEA, 30 min; active compounds read high; 0 = EDTA background, 1 = DMSO-only activity;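 active = activation factor at least 2 at 20 µM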
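Measured by: Luminescent substrate turnover signal | Test system: Human TNAP | Input: TNAP 1/800 final | Dosing: 20 µM single point | Schedule: 30 min, room temperature | Controls: EDTA wells as negative control, DMSO wells as positive control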
CHT inh conf: confirmation of human choline transporter CHT inhibitors | shares compounds with CHT inh | CHT-expressing cells, choline membrane potential dye; LV-to-AA substituted CHT, HEK293 cells | CHT activity remaining % of control (active compounds read low), % at 10 µM | 2,400 compounds, 70% hits | AID 493221;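 active = choline transporter activity left, mean of duplicates at 10 µM, below buffer-only control mean minus 3 SD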;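 also: depolarization triggered by choline at its EC90 following an EC20 pre-addition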
HEK293 MPD ctr: activity in parental HEK293 cells lacking CHT. membrane potential dye, choline response; active = decrease or increase beyond buffer ±3SD. shares compounds with CHT inh. 2,400 compounds, 4% hits. membrane potential ratio readout (active if shifted either direction beyond buffer ±3SD; no single direction) at 10 µM. AID 493222;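 also: parental cells lack the transporter so any hit is non-specific; ratio is peak minus trough fluorescence over baseline after EC90 choline challenge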
Numbers stand for hits. This is a sample that favours compounds with a hit; in the whole collection about 1.4% have one here.

What do the screens show for `CC1=NN(c2ccccc2)C(=O)/C1=C/c1c(O)n(-c2ccc(F)cc2)[nH]c1=O`?
CHT PAM: inactive; ABCB6 inh 2: inactive; TNAP inh no acc: inactive; CHT inh: -5.9; TNAP inh hi DEA: inactive; TNAP act hiacc: inactive; CHT inh conf: 54%; HEK293 MPD ctr: inactive

Results for O=S(=O)(Nc1nc2ccccc2nc1Nc1cccc(S(=O)(=O)N2CCCCC2)c1)c1ccccc1 ?
CHT PAM: inactive; ABCB6 inh 2: inactive; TNAP inh no acc: inactive; CHT inh: -7.4; TNAP inh hi DEA: inactive; TNAP act hiacc: inactive; CHT inh conf: 53%; HEK293 MPD ctr: inactive

What do the screens show for `COc1ccc(CN2CCN(CC=C(C)C)C(CCO)C2)cc1Cn1cccn1` (configuration not stated)?
CHT PAM: inactive; ABCB6 inh 2: inactive; TNAP inh no acc: inactive; CHT inh: -6; TNAP inh hi DEA: inactive; TNAP act hiacc: inactive; CHT inh conf: 64%; HEK293 MPD ctr: inactive

How did O=C(c1ccc2c(c1)OCCO2)C1CCN(S(=O)(=O)c2ccc(F)cc2)CC1 do in these assays?
CHT PAM: inactive; ABCB6 inh 2: inactive; TNAP inh no acc: inactive; CHT inh: inactive; TNAP inh hi DEA: inactive; TNAP act hiacc: inactive

What do the screens show for `O=C(NCc1ccco1)c1ccc2nccnc2c1`?
CHT PAM: inactive; ABCB6 inh 2: inactive; CHT inh: inactive

Results for CCN1CCN(C(=O)c2ccc(CN(c3ccccc3)S(=O)(=O)c3ccccc3)cc2)CC1 ?
CHT PAM: inactive; ABCB6 inh 2: inactive; TNAP inh no acc: inactive; CHT inh: inactive; TNAP inh hi DEA: inactive; TNAP act hiacc: inactive

Results for CCNC(=O)NC(=O)COC(=O)c1ccccc1SCC(=O)NC(=O)NCC ?
CHT PAM: inactive; ABCB6 inh 2: inactive; TNAP inh no acc: inactive; CHT inh: inactive; TNAP inh hi DEA: inactive; TNAP act hiacc: inactive

Results for N#CC(c1ccccc1)c1ccc2c(C(F)(F)F)cc(C(F)(F)F)nc2n1 (configuration not stated) ?
CHT PAM: inactive; ABCB6 inh 2: inactive; TNAP inh no acc: inactive; CHT inh: -5.53; TNAP inh hi DEA: inactive; TNAP act hiacc: inactive; CHT inh conf: inactive; HEK293 MPD ctr: inactive

Results for CCc1ccc(-n2c(C)cc(/C=N/NC(=O)c3ccncc3)c2C)cc1 ?
CHT PAM: inactive; ABCB6 inh 2: inactive; TNAP inh no acc: inactive; CHT inh: inactive; TNAP inh hi DEA: inactive; TNAP act hiacc: inactive

What do the screens show for `C=CCCCCCCCCC(=O)NNC1=CC(=O)CC(C)(C)C1`?
CHT PAM: inactive; ABCB6 inh 2: inactive; TNAP inh no acc: inactive; CHT inh: inactive; TNAP inh hi DEA: inactive; TNAP act hiacc: inactive

How did COc1ccc(CCNC(=O)CNCC(c2ccccc2)N(C)C)cc1OC (configuration not stated) do in these assays?
CHT PAM: inactive; ABCB6 inh 2: inactive; CHT inh: inactive

What do the screens show for `COc1ccc(Cc2nnc(NC(=O)c3ccccc3[N+](=O)[O-])s2)cc1`?
CHT PAM: inactive; ABCB6 inh 2: inactive; TNAP inh no acc: inactive; CHT inh: -7.1; TNAP inh hi DEA: inactive; TNAP act hiacc: inactive; CHT inh conf: 26%; HEK293 MPD ctr: inactive

Results for Cc1cc(C)nc(N2CCC(C(=O)NCc3cccs3)CC2)n1 ?
CHT PAM: inactive; ABCB6 inh 2: inactive; TNAP inh no acc: inactive; CHT inh: -8.3; TNAP inh hi DEA: inactive; TNAP act hiacc: inactive; CHT inh conf: inactive; HEK293 MPD ctr: inactive

How did CCOC(=O)CSC1=C(C#N)C(c2ccccc2)C(C(C)=O)=C(C)N1 (configuration not stated) do in these assays?
CHT PAM: inactive; ABCB6 inh 2: inactive; TNAP inh no acc: inactive; CHT inh: -5.7; TNAP inh hi DEA: inactive; TNAP act hiacc: inactive; CHT inh conf: inactive; HEK293 MPD ctr: inactive

How did COc1cccc(CCN2CCC(CNS(=O)(=O)c3cc(-c4cc(C)no4)ccc3OC)CC2)c1 do in these assays?
CHT PAM: inactive; ABCB6 inh 2: inactive; CHT inh: inactive

Results for CC(=O)Nc1ccc(S(=O)(=O)NC2=C(N3CCN(Cc4ccccc4)CC3)C(=O)c3ccccc3C2=O)cc1 ?
CHT PAM: inactive; ABCB6 inh 2: inactive; TNAP inh no acc: inactive; CHT inh: -6.2; TNAP inh hi DEA: inactive; TNAP act hiacc: inactive; CHT inh conf: 41%; HEK293 MPD ctr: 2.3
